Experimental findings from ChEMBL document CHEMBL1759910, “Imidazopyridine CB2 agonists: optimization of CB2/CB1 selectivity and implications for in vivo analgesic efficacy” (Bioorg Med Chem Lett, 2011) are described below.

Activity calls are given as the source filed them.

For data set [1], the target named is T1, Cannabinoid receptor 2 (Homo sapiens, UniProt P34972). Description: Agonist activity at human CB2 receptor expressed in CHO-K1 cells assessed as inhibition of forskolin-stimulated cAMP level. Type of data set: functional, cell-based. The gist of the method:
(§1)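 Receptor (human or rat CB1 or CB2) expressed in CHO-K1 cells, 1000 cells per well, added to compound and incubated at room temperature for 15 min. Read-out is IC50 with Emax.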
A general note: cAMP levels reflect the balance of adenylyl cyclase and phosphodiesterase activity.

Data set [2] concerns the target T1, Cannabinoid receptor 2. In words: Agonist activity at human CB2 receptor expressed in CHO-K1 cells assessed as inhibition of forskolin-stimulated cAMP level relative to control. Type of data set: functional, cell-based. In outline:
as §1

In data set [3] the target is T2, Cannabinoid receptor 1 (Homo sapiens, UniProt P21554). Description: Agonist activity at human CB1 receptor expressed in CHO-K1 cells assessed as inhibition of forskolin-stimulated cAMP level. The data set is classed as functional, cell-based. The gist of the method: as §1
Data set [4] is described as follows: Plasma protein binding in rat assessed as fraction unbound. Type of data set: ADME, cell-free. The gist of the method:
(§2)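 Free fraction in rat plasma measured by ultrafiltration or equilibrium dialysis after incubation with rat plasma.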

In data set [5] the target is T3, Cannabinoid receptor 2 (Rattus norvegicus, UniProt Q9QZN9).
T3 sequence (Q9QZN9 whole entry): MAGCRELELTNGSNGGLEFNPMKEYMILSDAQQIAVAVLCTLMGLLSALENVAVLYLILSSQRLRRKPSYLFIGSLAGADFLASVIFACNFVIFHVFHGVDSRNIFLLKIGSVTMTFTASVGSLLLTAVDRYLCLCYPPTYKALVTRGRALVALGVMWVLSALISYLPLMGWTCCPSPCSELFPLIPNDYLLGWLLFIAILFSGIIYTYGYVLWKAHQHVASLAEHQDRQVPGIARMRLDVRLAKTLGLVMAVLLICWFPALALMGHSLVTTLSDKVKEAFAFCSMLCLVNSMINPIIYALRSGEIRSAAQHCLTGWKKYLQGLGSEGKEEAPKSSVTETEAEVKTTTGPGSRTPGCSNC
In words: Agonist activity at rat CB2 receptor expressed in CHO-K1 cells assessed as inhibition of forskolin-stimulated cAMP level. Type of data set: functional, cell-based. In outline: as §1

The target in data set [6] is T4, Cannabinoid receptor 2 (Rattus norvegicus) (UniProt Q9QZN9).
T4 sequence (whole entry): T3 sequence (Q9QZN9 whole entry)
In words: Agonist activity at rat CB2 receptor expressed in CHO-K1 cells assessed as inhibition of forskolin-stimulated cAMP level relative to control. The data set is classed as functional, cell-based. In outline: as §1

The target in data set [7] is Cannabinoid receptor 1 (Rattus norvegicus, UniProt P20272). Description: Agonist activity at rat CB1 receptor expressed in CHO-K1 cells assessed as inhibition of forskolin-stimulated cAMP level. The data set is classed as functional, cell-based. In outline: as §1
The subject of data set [8] is Rattus norvegicus. Description: Analgesic activity in Lewis rat complete Freund's adjuvant-induced hyperalgesia model assessed as reversal in paw withdrawal threshold at 100 mg/kg, po and sc. The data set is classed as functional, organism-based. More on the design: dose 100 mg/kg. The gist of the method:
(§3)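 Rats with CFA-induced hyperalgesia dosed orally or subcutaneously at 100 mpk. Naproxen 20 mg/kg and vehicle served as controls. Paw withdrawal threshold read at baseline, after CFA, and post-dose (30, 60 or 120 min). Plasma, brain and CSF drug levels measured at the 60 or 120 min post-dose timepoint.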

A short description of data set [9]: Plasma concentration in Lewis rat complete Freund's adjuvant-induced hyperalgesia model at 100 mg/kg, po and sc at 120 mins. The data set is classed as ADME, organism-based. On the set-up: dose 100 mg/kg, route oral. The gist of the method:
as §3

The nature of data set [10]: Drug level in brain of Lewis rat complete Freund's adjuvant-induced hyperalgesia model at 100 mg/kg, po and sc at 120 mins. Type of data set: ADME, organism-based. More on the design: dose 100 mg/kg, route oral. The note with it: read-out: Drug uptake. The gist of the method: as §3
Data set [11] can be described thus: Drug level in cerebrospinal fluid of Lewis rat complete Freund's adjuvant-induced hyperalgesia model at 100 mg/kg, po and sc at 120 mins. Type of data set: ADME, organism-based. On the set-up: dose 100 mg/kg, route oral. The note with it: read-out: Drug uptake. In outline: as §3
A short description of data set [12]: Plasma protein binding in rat. The data set is classed as ADME, cell-free. The note with it: read-out: PPB (converted). In outline:
as §2

The target of data set [13] is T2, Cannabinoid receptor 1. Description: Agonist activity at human CB1 receptor expressed in CHO-K1 cells assessed as inhibition of forskolin-stimulated cAMP level relative to control. The data set is classed as functional, cell-based. The gist of the method: as §1
For data set [14], the target named is Cannabinoid receptor 1 (Rattus norvegicus) (UniProt P20272). Description: Agonist activity at rat CB1 receptor expressed in CHO-K1 cells assessed as inhibition of forskolin-stimulated cAMP level relative to control. The data set is classed as functional, cell-based. In outline: as §1
The nature of data set [15]: Plasma concentration in Lewis rat complete Freund's adjuvant-induced hyperalgesia model at 100 mg/kg, po and sc at 60 mins. On the set-up: dose 100 mg/kg, route oral. Type of data set: ADME, organism-based. In outline: as §3
The nature of data set [16]: Drug level in brain of Lewis rat complete Freund's adjuvant-induced hyperalgesia at 100 mg/kg, po and sc at 60 mins. The note with it: read-out: Drug uptake. The data set is classed as ADME, organism-based. More on the design: dose 100 mg/kg, route oral. The gist of the method: as §3
A short description of data set [17]: Drug level in cerebrospinal fluid of Lewis rat complete Freund's adjuvant-induced hyperalgesia model at 100 mg/kg, po and sc at 60 mins. The data set is classed as ADME, organism-based. The note with it: read-out: Drug uptake. More on the design: dose 100 mg/kg, route oral. In outline: as §3
Data set [18] concerns Rattus norvegicus. In words: Neurotoxicity in rat assessed as impairment of motor co-ordination at 100 mg/kg, po by rotarod method. Type of data set: toxicity, organism-based. More on the design: dose 100 mg/kg, route oral. The note with it: in vivo. (The rotarod test checks motor coordination on a turning rod.)
Data set [19] deals with T1, Cannabinoid receptor 2. In words: Binding affinity to human CB2 receptor.
The target of data set [20] is T2, Cannabinoid receptor 1. Description: Binding affinity to human CB1 receptor.

Broadly, the IC50 is the midpoint of a concentration-inhibition curve. Usually Emax stands for the maximal effect, on the per cent scale that the assay sets. The term Ki denotes a dissociation constant, usually derived from enzyme kinetics or from competition with a known ligand. A lower Ki goes with higher affinity.

T2 sequence (P21554 whole entry): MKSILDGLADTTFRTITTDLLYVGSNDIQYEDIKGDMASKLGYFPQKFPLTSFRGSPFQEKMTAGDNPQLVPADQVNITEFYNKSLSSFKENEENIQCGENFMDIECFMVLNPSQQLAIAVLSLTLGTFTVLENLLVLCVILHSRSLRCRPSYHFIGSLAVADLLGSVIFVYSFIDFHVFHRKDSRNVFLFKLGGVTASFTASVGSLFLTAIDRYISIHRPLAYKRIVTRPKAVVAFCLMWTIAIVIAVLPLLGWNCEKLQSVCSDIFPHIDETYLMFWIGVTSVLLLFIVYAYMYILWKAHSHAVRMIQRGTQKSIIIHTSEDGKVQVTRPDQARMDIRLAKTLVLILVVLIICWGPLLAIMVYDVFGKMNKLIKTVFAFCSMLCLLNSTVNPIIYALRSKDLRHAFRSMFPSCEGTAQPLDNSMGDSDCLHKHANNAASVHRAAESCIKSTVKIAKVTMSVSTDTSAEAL
T1 sequence (P34972 whole entry): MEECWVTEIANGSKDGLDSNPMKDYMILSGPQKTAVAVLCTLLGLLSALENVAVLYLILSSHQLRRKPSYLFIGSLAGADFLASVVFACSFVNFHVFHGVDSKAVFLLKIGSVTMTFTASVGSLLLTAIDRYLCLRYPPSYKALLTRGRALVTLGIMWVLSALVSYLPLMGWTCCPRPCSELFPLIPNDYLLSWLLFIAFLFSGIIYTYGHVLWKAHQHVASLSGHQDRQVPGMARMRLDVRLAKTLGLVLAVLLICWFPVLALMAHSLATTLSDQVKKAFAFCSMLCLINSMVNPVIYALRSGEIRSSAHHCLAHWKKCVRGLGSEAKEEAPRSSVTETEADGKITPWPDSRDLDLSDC
Chain of Cannabinoid receptor 1 (Rattus norvegicus, UniProt P20272) (P20272 whole entry): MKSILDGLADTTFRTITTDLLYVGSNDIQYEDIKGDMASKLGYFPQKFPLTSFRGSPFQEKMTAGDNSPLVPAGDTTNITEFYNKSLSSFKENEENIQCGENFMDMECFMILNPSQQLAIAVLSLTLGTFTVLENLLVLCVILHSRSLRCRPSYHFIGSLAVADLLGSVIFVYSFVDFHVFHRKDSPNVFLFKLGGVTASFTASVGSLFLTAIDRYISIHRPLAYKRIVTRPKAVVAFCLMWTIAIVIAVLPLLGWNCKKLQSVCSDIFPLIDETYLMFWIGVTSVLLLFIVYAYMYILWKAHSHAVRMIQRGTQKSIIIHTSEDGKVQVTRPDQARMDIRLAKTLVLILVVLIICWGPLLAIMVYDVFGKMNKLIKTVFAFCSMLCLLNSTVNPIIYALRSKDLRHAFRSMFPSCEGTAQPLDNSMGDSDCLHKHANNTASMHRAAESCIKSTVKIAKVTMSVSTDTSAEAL
Chain of Cannabinoid receptor 1 (Rattus norvegicus) (P20272 whole entry): as above

For the compound `O=C(NCC1(CO)CCCC1)c1nc(N2CCOCC2)n2ccccc12`, the IC50 in data set [1] was 33 nM; in data set [3] it was above 17000 nM; in [5] it was 58 nM; in [7] it was above 17000 nM. Further, the Emax worked out at 99% in data set [2] and 87% in data set [6]. The fraction unbound in data set [4] and in [12] was 0.16 each time. Besides, the outcome in data set [8] was inactive. The values for the concentration at 2 h in [9], in data set [10] and in [11] were 4300 nM, 1300 nM and 300 nM, respectively.
Regarding `O=C(N[C@H](c1ccccn1)C(F)(F)F)c1nc(N2CCOCC2)c2cnccn12`, the results for the IC50 in data set [1] and in data set [3] were 139 nM and above 17000 nM, respectively. The Emax in data set [2] is 94%. Moreover, the fraction unbound in [4] is 0.18.
With `O=C(c1cccc(F)c1C(F)(F)F)c1nc(CN2CCOCC2)c2ccccn12`, the values for the IC50 in data set [1] and in data set [3] were 0.7 nM and 2230 nM, respectively. The Emax in data set [2] was 98%; in data set [13] it was 97%. The fraction unbound in [4] was found to be 0.03.
For the compound `O=C(NCC1(CO)CCCC1)c1nc(CN2CCC(F)(F)CC2)n2ccccc12`, the IC50 in data set [1] came out at 3 nM; in [3], 68 nM. Further, the results for the Emax in [2] and in data set [13] were 88% and 99%, respectively.
Turning to `O=C(Nc1cccc(C(F)(F)F)n1)c1nc(CN2CCC(F)(F)CC2)c2ccccn12`, the IC50 in data set [1] worked out at 1.7 nM; in data set [3], 347 nM. Further, the values for the Emax in data set [2] and in data set [13] were 98% and 100%, respectively.
As for `O=C(NC(c1ccncc1)c1ccc(F)cc1)c1nc(N2CCC(F)(F)C2)c2cnccn12` (stereo not given), the IC50 in data set [1] is 92 nM; in [3] it was above 17000 nM. The Emax in data set [2] turned out to be 96%. Besides, in data set [4], the fraction unbound came out at 0.03.
On to `O=C(Nc1cccc(C(F)(F)F)n1)c1nc(CN2CCS(=O)(=O)CC2)c2ccccn12`, for which the IC50 in [1] came out at 44 nM; in [3] it was 12700 nM. Moreover, the results for the maximal response (Emax) in [2] and in data set [13] were 80% and 54%, respectively. Also, in data set [4], the fraction unbound amounted to 0.11.
For `CC(C)(C)CNC(=O)c1nc(C2CC2)n2ccccc12`, the values for the IC50 in data set [1] and in data set [3] were 21 nM and above 17000 nM, respectively. The Emax in [2] was 97%. The fraction unbound in data set [4] was found to be 0.05.
With `O=C(c1cccc(Cl)c1Cl)c1nc(CN2CCOCC2)c2ccccn12`, the IC50 in data set [1] came out at 5 nM; in [3], 2560 nM; in data set [5], 11 nM; in data set [7], 1070 nM. The Emax in [2] turned out to be 94%; in data set [13] it was 66%; in data set [6] it was 87%; in data set [14], 104%. The fraction unbound in data set [4] and in [12] was 0.24 each time. For the same compound, the Activity entry in data set [8] is “Dose-dependent effect”; in data set [18] it was “Toxic”. Moreover, the concentration at 1 h in [15] came out at 4500 nM; in data set [16], 5400 nM; in data set [17], 110 nM.
As for `O=C(c1cccc(Cl)c1Cl)c1nc(CN2CCC(F)(F)CC2)c2ccccn12`, the results for the IC50 in data set [1] and in data set [3] were 0.3 nM and 90 nM, respectively. Moreover, the maximal effect (Emax) in data set [2] was determined as 110%; in data set [13], 101%.
In the case of `O=C(NC(c1cccnc1)C(F)(F)F)c1nc(N2CCOCC2)c2cnccn12` (stereo not given), the IC50 in [1] is 69 nM; in [3] it was above 17000 nM. Also, the Emax in data set [2] stood at 98%. For the same compound, in data set [4], the fraction unbound was 0.25.
In the same order, the values of `C[C@@H](NC(=O)c1nc(N2CCC(F)(F)CC2)c2cnccn12)C(C)(C)C` are 36 nM, above 17000 nM, 99% and 0.06.
As to `COc1ccc2c(c1)c(CCN1CCOCC1)c(C)n2C(=O)c1cccc(Cl)c1Cl`, the figures for the Ki in [19] and in data set [20] were 10 nM and 2000 nM, respectively.
With `O=C(NC(C1CC1)C1CC1)c1nc(C2CC2)n2ccccc12`, the IC50 was 7 nM in data set [1] and above 17000 nM in data set [3]. Further, in [2], the maximal response (Emax) was found to be 99%. For the same compound, the fraction unbound in data set [4] is 0.03.
For `O=C(N[C@H](c1ccccn1)C(F)(F)F)c1nc(N2CCOCC2)n2ccccc12`, the IC50 amounted to 21 nM in [1] and 705 nM in data set [3]. Besides, the Emax in data set [2] came out at 97%; in data set [13], 55%. In data set [4], the fraction unbound is 0.1.
